Source: ChEMBL document CHEMBL5252608, “Eremoxylarins D-J, Antibacterial Eremophilane Sesquiterpenes Discovered from an Endolichenic Strain of Xylaria hypoxylon” (J Nat Prod, 2023)
In brackets after ≈: the same amount, converted by molar mass.

Legend:
Assay type in all cases: functional
[1] = tested on: Staphylococcus aureus; test: Antibacterial activity against Staphylococcus aureus CIP 53.156 assessed as bacterial growth inhibition incubated for 24 hrs by optical density based microplate reader analysis
Procedure, shortened: (§1)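 Broth microdilution in LB per CLSI, in triplicate; compounds dissolved in DMSO (stock 5 mg/mL; gentamicin stock 10 mg/mL as positive control), serially diluted 1:2. Wells inoculated with 10⁶ CFU/mL, incubated 24 h at 37 °C, with solvent as negative control. OD 630 nm read before and after incubation; MIC taken as the lowest-concentration clear well. Wells also plated on LB agar for 24 h at 37 °C.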

[2] = tested on: Staphylococcus aureus; test: Antibacterial activity against methicillin resistant Staphylococcus aureus DSM 13661 assessed as bacterial growth inhibition incubated for 24 hrs by optical density based microplate reader analysis
Procedure, shortened: (§2)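 Broth microdilution per CLSI, in triplicate: compounds as 5 mg/mL DMSO stocks (gentamicin 10 mg/mL stock as positive control), serially diluted 1:2 in LB. Wells inoculated with 10⁶ CFU/mL, 24 h at 37 °C, solvent-only negative control. OD630 read before and after incubation. MIC taken as the lowest-concentration clear well, i.e. no visible growth.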

[3] = tested on: Staphylococcus epidermidis; test: Antibacterial activity against Staphylococcus epidermidis CIP 53.124 assessed as bacterial growth inhibition incubated for 24 hrs by optical density based microplate reader analysis; procedure, shortened: as §1
[4] = tested on: Escherichia coli; test: Antibacterial activity against […] Escherichia coli CIP 54.8 assessed as bacterial growth inhibition incubated for 24 hrs by optical density based microplate reader analysis; procedure, shortened: as §2
[5] = tested on: Pseudomonas aeruginosa; test: Antibacterial activity against Pseudomonas aeruginosa CIP A22 assessed as bacterial growth inhibition incubated for 24 hrs by optical density based microplate reader analysis; procedure, shortened: as §1
[6] = tested on: Huh-7; test: Cytotoxicity against human Huh-7 cells assessed as cell growth inhibition measured after 24 hrs by MTS assay
Procedure, shortened: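 Huh-7 cells (DMEM with glutaMAX-I, 10% FBS, 37 °C, 5% CO₂), 6×10^4 per well, allowed 16 h before 24 h exposure to increasing compound concentrations (DMSO stocks 100 mM). Viability by MTS, formazan absorbance at 490 nm; CC50 derived. Mean ± SEM of 3 experiments.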

C=C(C=O)[C@H]1CC=C2[C@H](OC(=O)/C(C)=C/C=C/CCCCC)CC[C@H](C(=O)O)[C@@]2(C)C1
MIC [1]: 1.56 mg/L (≈ 3.64 µM)
MIC [2]: 3.1 mg/L (≈ 7.23 µM)
MIC [3]: 3.1 mg/L (≈ 7.23 µM)
MIC [4]: > 50 mg/L
MIC [5]: > 50 mg/L
CC50 [6]: 184 µM

GENTAMICIN
MIC [1]: 3.91 mg/L
MIC [2]: 250 mg/L
MIC [3]: > 250 mg/L
MIC [4]: 3.91 mg/L
MIC [5]: 1.95 mg/L

C=C(C=O)[C@H]1CC=C2[C@H](OC(=O)/C(C)=C/CCCCCCC)CC[C@H](C(=O)O)[C@@]2(C)C1
MIC [1]: 0.39 mg/L (≈ 0.906 µM)
MIC [2]: 1.56 mg/L (≈ 3.62 µM)
MIC [3]: 1.56 mg/L (≈ 3.62 µM)
MIC [4]: > 50 mg/L
MIC [5]: > 50 mg/L
CC50 [6]: 48.1 µM
